Measured values from different studies.
Compare with care: the assays were run in different laboratories.
Target: Ephrin type-B receptor 2 (EPHB2, Homo sapiens, UniProt P29323)
One construct used (P29323 1-1055): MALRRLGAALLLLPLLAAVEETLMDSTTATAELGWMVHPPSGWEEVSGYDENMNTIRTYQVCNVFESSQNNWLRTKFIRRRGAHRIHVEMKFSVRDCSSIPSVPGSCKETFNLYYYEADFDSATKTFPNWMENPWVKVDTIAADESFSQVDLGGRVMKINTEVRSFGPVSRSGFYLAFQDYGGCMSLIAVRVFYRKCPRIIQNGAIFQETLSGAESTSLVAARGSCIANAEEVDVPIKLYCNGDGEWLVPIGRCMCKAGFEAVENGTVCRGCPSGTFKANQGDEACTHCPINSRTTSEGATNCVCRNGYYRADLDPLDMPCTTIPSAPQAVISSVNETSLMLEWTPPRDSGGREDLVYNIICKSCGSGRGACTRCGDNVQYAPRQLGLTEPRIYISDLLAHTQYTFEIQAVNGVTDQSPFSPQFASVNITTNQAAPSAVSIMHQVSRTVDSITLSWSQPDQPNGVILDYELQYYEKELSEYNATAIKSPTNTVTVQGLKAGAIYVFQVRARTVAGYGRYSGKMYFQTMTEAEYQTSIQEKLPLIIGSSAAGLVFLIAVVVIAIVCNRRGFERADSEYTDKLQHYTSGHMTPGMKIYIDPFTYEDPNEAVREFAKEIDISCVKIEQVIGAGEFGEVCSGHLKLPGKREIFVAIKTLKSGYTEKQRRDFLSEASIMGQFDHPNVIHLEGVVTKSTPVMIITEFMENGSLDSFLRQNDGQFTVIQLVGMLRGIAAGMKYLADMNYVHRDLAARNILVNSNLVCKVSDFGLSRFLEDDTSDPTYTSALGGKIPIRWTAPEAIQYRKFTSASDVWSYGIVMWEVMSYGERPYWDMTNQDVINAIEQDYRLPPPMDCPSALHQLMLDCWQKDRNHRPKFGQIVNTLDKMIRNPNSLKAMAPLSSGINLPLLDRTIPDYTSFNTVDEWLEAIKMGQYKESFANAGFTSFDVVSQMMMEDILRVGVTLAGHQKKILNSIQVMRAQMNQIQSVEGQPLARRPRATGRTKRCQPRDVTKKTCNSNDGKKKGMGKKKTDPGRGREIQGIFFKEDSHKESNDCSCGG

For CNC(=O)Nc1ccc2c(c1)[C@@]1(CC2)OC(=O)N(CC(=O)N(Cc2ccc(F)cc2)[C@@H](C)C(F)(F)F)C1=O, the remaining binding was 87% (cell-free assay, competition with immobilised ligand; 1 µM).
COc1cc2ncnc(Nc3ccc(Oc4ccccc4)cc3C)c2cc1OC gave an inhibition of 25% (enzyme activity, inhibitor; 1 µM).
Cc1cc(NC(=O)c2cccc3cc(-c4cccc5[nH]nc(N)c45)ccc23)ccc1F has an activity vs control of 102% (enzyme activity, inhibitor; 0.1 µM).
O=C(Nc1cccnn1)N1CCC(=Cc2cccc(Oc3ccc(C(F)(F)F)cn3)c2)CC1 has a remaining binding of 100% (cell-free assay, competition with immobilised ligand; 1 µM).
The inhibition of CN1CC(Oc2cnc(C#N)cc2-c2ccn3nc(NC(=O)C4CC4)cc3c2)C1 is reported as 4% (enzyme activity, inhibitor; 1 µM).
The remaining binding of CCC(=O)N[C@@H]1CC[C@H](C(=O)N(C)c2ccc(-c3nc4ccccc4o3)cc2)C1 is reported as 82% (cell-free assay, competition with immobilised ligand; 1 µM).
COc1cc(Nc2cnc(C#N)c(O[C@H](C)CN(C)C)n2)ncc1-c1cnn(C)c1 has a remaining activity of 63% (enzyme activity, inhibitor, radiometric; 10 µM).
CC(C)(O)c1cncc(-c2nc3ccc(F)cc3n2C2CC2)c1 gave a remaining binding of 99% (cell-free assay, competition with immobilised ligand; 1 µM).
With CC(C)(C)c1nc2c(s1)c1nc(N)ncc1c1ccc(NS(=O)(=O)c3c(F)cccc3F)c(F)c12 the remaining activity was 91% (enzyme activity, inhibitor, radiometric; 1 µM).
With C[C@H](c1ccnc(Nc2nc3ccc(-c4cc(N(C)C)ncn4)cc3[nH]2)c1)N1CCN(C(=O)CC(F)(F)F)CC1 the remaining binding was 93% (cell-free assay, competition with immobilised ligand; 0.1 µM).
Cc1ccc(Nc2nccc(N(C)c3ccc4c(C)n(C)nc4c3)n2)cc1S(N)(=O)=O has an inhibition of 44% (enzyme activity, inhibitor; 10 µM).
Cc1ccc(C(=O)Nc2ccc(CN3CCN(C)CC3)c(C(F)(F)F)c2)cc1C#Cc1cnc2cccnn12 gave a remaining signal of 49% (cell-free assay; 23.5 nM).
O=C1Nc2ccc(Cl)cc2C1=Cc1cc(Cl)c(O)c(Cl)c1 gave a remaining signal of 90.9% (cell-free assay; 0.5 µM).
With Cc1nc(C2CCN(C(=O)c3ccc(OC(F)(F)F)cc3N)CC2)c2ncc(N3CCN(C)CC3)cc2n1 the remaining binding was 100% (cell-free assay, competition with immobilised ligand; 1 µM).
For CN(C)c1ccc(C=C2C(=O)Nc3ccccc32)cc1, the remaining signal was 86.5% (cell-free assay; 0.5 µM).
Cn1c(=O)n(-c2ccc(C(C)(C)C#N)cc2)c2c3cc(-c4cnc5ccccc5c4)ccc3ncc21 has a remaining activity of 77% (enzyme activity, inhibitor; 10 µM).
The inhibition of COc1cccc2c(NCc3ccccc3)nc(-n3c(N)nc4ccccc43)nc12 is reported as 8.3% (target engagement in cells, inhibitor, chemoproteomics; 20 mM).
For O=C1NC(=O)c2cc(Nc3ccc(F)cc3)c(Nc3ccc(F)cc3)cc21, the remaining signal was 89.3% (cell-free assay; 0.5 µM).
The inhibition of CN(C)C1CCN(CC#Cc2nn(C3CCCC3)c3nc(NCc4ccccc4)ncc23)C1 (stereo not shown) is reported as 8% (enzyme activity, inhibitor, FRET; 1 µM).
